# Source: ChEMBL document CHEMBL1147862, “Studies on synthesis and pharmacological activities of 3,6-disubstituted-1,2,4-triazolo[3,4-b]-1,3,4-thiadiazoles and their dihydro analogues” (2007)
# Columns and labels:
# Format in all cases: functional
# Bacillus subtilis [1] = assay: Antibacterial activity against Bacillus subtilis at 20 ug/ml by agar plate diffusion technique; conditions: read-out: IZ
# Bacillus subtilis [2] = assay: Antibacterial activity against Bacillus subtilis at 30 ug/ml by agar plate diffusion technique; conditions: read-out: IZ
# Mus musculus [3] = assay: Analgesic activity in Swiss mouse assessed as increase in reaction time at 20 mg/kg, po after 60 mins by Eddy's hot plate technique
# How it was run: (§1)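 Swiss mice of either sex, 25–35 g, placed one at a time on a hot plate held at 55 °C. End point is paw licking or jumping, whichever comes first, with a 15 s cut-off to avoid paw injury. Reaction time is recorded and reported as percent increase in reaction time.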
# Escherichia coli [4] = assay: Antibacterial activity against Escherichia coli at 20 ug/ml by agar plate diffusion technique; conditions: read-out: IZ
# Pseudomonas aeruginosa [5] = assay: Antibacterial activity against Pseudomonas aeruginosa at 30 ug/ml by agar plate diffusion technique; conditions: read-out: IZ
# Staphylococcus aureus [6] = assay: Antibacterial activity against Staphylococcus aureus at 20 ug/ml by agar plate diffusion technique; conditions: read-out: IZ
# Escherichia coli [7] = assay: Antibacterial activity against Escherichia coli at 10 ug/ml by agar plate diffusion technique; conditions: read-out: IZ
# Rattus norvegicus [8] = assay: Antiinflammatory activity in Wistar Albino rat assessed as inhibition of carrageenan-induced paw oedema at 20 mg/kg after 1 hr relative to control
# How it was run: (§2)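 Wistar albino rats, 150–200 g, six per group, dosed orally with a 20 mg/kg suspension; control gets 0.1 ml 1% gum acacia. After 30 min, 0.1 ml 1% carrageenan in saline is injected subplantar into the right hind paw. Paw volume is read by plethysmograph at 0–4 h. Inhibition = 100(1 − Vtest/Vcontrol) on mean volume increase.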
# Candida albicans [9] = assay: Antifungal activity against Candida albicans at 30 ug/ml by paper disc method; conditions: read-out: IZ
# Escherichia coli [10] = assay: Antibacterial activity against Escherichia coli at 30 ug/ml by agar plate diffusion technique; conditions: read-out: IZ
# Mus musculus [11] = assay: Analgesic activity in Swiss mouse assessed as increase in reaction time at 20 mg/kg, po after 90 mins by Eddy's hot plate technique; how it was run: as §1
# Pseudomonas aeruginosa [12] = assay: Antibacterial activity against Pseudomonas aeruginosa at 20 ug/ml by agar plate diffusion technique; conditions: read-out: IZ
# Mus musculus [13] = assay: Analgesic activity in Swiss mouse assessed as increase in reaction time at 20 mg/kg, po after 30 mins by Eddy's hot plate technique; how it was run: as §1
# Rattus norvegicus [14] = assay: Antiinflammatory activity in Wistar Albino rat assessed as inhibition of carrageenan-induced paw oedema at 20 mg/kg after 2 hrs relative to control; how it was run: as §2
# Staphylococcus aureus [15] = assay: Antibacterial activity against Staphylococcus aureus at 30 ug/ml by agar plate diffusion technique; conditions: read-out: IZ
# Aspergillus niger [16] = assay: Antifungal activity against Aspergillus niger at 10 ug/ml by paper disc method; conditions: read-out: IZ
# Candida albicans [17] = assay: Antifungal activity against Candida albicans at 20 ug/ml by paper disc method; conditions: read-out: IZ
# Aspergillus niger [18] = assay: Antifungal activity against Aspergillus niger at 30 ug/ml by paper disc method; conditions: read-out: IZ
# Aspergillus niger [19] = assay: Antifungal activity against Aspergillus niger at 20 ug/ml by paper disc method; conditions: read-out: IZ
# Bacillus subtilis [20] = assay: Antibacterial activity against Bacillus subtilis at 10 ug/ml by agar plate diffusion technique; conditions: read-out: IZ
# Staphylococcus aureus [21] = assay: Antibacterial activity against Staphylococcus aureus at 10 ug/ml by agar plate diffusion technique; conditions: read-out: IZ
# Rattus norvegicus [22] = assay: Antiinflammatory activity in Wistar Albino rat assessed as inhibition of carrageenan-induced paw oedema at 20 mg/kg after 4 hrs relative to control; how it was run: as §2
# Rattus norvegicus [23] = assay: Antiinflammatory activity in Wistar Albino rat assessed as inhibition of carrageenan-induced paw oedema at 20 mg/kg after 3 hrs relative to control; how it was run: as §2
# Pseudomonas aeruginosa [24] = assay: Antibacterial activity against Pseudomonas aeruginosa at 10 ug/ml by agar plate diffusion technique; conditions: read-out: IZ
# Candida albicans [25] = assay: Antifungal activity against Candida albicans at 10 ug/ml by paper disc method; conditions: read-out: IZ
SMILES,zone of inhibition at 20 µg/mL (Bacillus subtilis [1]) [mm],zone of inhibition at 30 µg/mL (Bacillus subtilis [2]) [mm],Activity (Mus musculus [3]) [%],zone of inhibition at 20 µg/mL (Escherichia coli [4]) [mm],zone of inhibition at 30 µg/mL (Pseudomonas aeruginosa [5]) [mm],zone of inhibition at 20 µg/mL (Staphylococcus aureus [6]) [mm],zone of inhibition at 10 µg/mL (Escherichia coli [7]) [mm],inhibition in vivo at 20 mg/kg (Rattus norvegicus [8]) [%],zone of inhibition at 30 µg/mL (Candida albicans [9]) [mm],zone of inhibition at 30 µg/mL (Escherichia coli [10]) [mm],Activity (Mus musculus [11]) [%],zone of inhibition at 20 µg/mL (Pseudomonas aeruginosa [12]) [mm],Activity (Mus musculus [13]) [%],inhibition in vivo at 20 mg/kg (Rattus norvegicus [14]) [%],zone of inhibition at 30 µg/mL (Staphylococcus aureus [15]) [mm],zone of inhibition at 10 µg/mL (Aspergillus niger [16]) [mm],zone of inhibition at 20 µg/mL (Candida albicans [17]) [mm],zone of inhibition at 30 µg/mL (Aspergillus niger [18]) [mm],zone of inhibition at 20 µg/mL (Aspergillus niger [19]) [mm],zone of inhibition at 10 µg/mL (Bacillus subtilis [20]) [mm],other results
Cc1occc1-c1nnc2sc(Cc3c[nH]c4ccccc34)nn12,8.75,13.8,22.22,9.18,13.5,8.19,5.78,16,12.7,13.6,35.33,8.9,6.66,21.5,13.5,5.6,9.3,13.2,8.74,5.67,zone of inhibition at 10 µg/mL (Staphylococcus aureus [21]): 5.12 mm; inhibition in vivo at 20 mg/kg (Rattus norvegicus [22]): 30%; inhibition in vivo at 20 mg/kg (Rattus norvegicus [23]): 26.5%; zone of inhibition at 10 µg/mL (Pseudomonas aeruginosa [24]): 4.85 mm; zone of inhibition at 10 µg/mL (Candida albicans [25]): 5.38 mm
COc1ccc(Cc2nnc3n2NC(c2ccco2)S3)cc1OC (stereo not given),6.65,12.2,17.26,7.49,12.7,7.31,4.29,12,14.7,14.2,25.11,7.11,5.36,17.5,11.8,4.8,10.4,12.3,6.96,3.8,zone of inhibition at 10 µg/mL (Staphylococcus aureus [21]): 3.7 mm; inhibition in vivo at 20 mg/kg (Rattus norvegicus [22]): 24.6%; inhibition in vivo at 20 mg/kg (Rattus norvegicus [23]): 21.1%; zone of inhibition at 10 µg/mL (Pseudomonas aeruginosa [24]): 3.73 mm; zone of inhibition at 10 µg/mL (Candida albicans [25]): 5.48 mm
Cc1occc1-c1nnc2sc(-c3cc(-c4ccccc4)nc4ccccc34)nn12,11.8,16.9,14.48,13.2,17.3,12.7,7.64,11.8,19.4,17.4,21.1,12,4.86,14.5,17.5,5.92,14.8,17.7,11,6.16,zone of inhibition at 10 µg/mL (Staphylococcus aureus [21]): 6.18 mm; inhibition in vivo at 20 mg/kg (Rattus norvegicus [22]): 24.4%; inhibition in vivo at 20 mg/kg (Rattus norvegicus [23]): 16.4%; zone of inhibition at 10 µg/mL (Pseudomonas aeruginosa [24]): 7.12 mm; zone of inhibition at 10 µg/mL (Candida albicans [25]): 6.27 mm
COc1ccc(Cc2nnc3sc(Cc4c[nH]c5ccccc45)nn23)cc1OC,7.32,12.7,25,8.22,12.4,7.38,4.9,16.1,10.2,12.5,31.88,8.23,13.16,26.8,12.2,5.24,7.46,11.1,9.62,4.33,zone of inhibition at 10 µg/mL (Staphylococcus aureus [21]): 4.59 mm; inhibition in vivo at 20 mg/kg (Rattus norvegicus [22]): 28.5%; inhibition in vivo at 20 mg/kg (Rattus norvegicus [23]): 28.3%; zone of inhibition at 10 µg/mL (Pseudomonas aeruginosa [24]): 4.25 mm; zone of inhibition at 10 µg/mL (Candida albicans [25]): 4.1 mm
COc1ccc(Cl)c(-c2nnc3sc(-c4cc(-c5ccccc5)nc5ccccc45)nn23)c1,11.2,16.2,15.68,11.7,15.5,10.1,6.86,11.6,18.8,16.5,26.85,11.4,5.34,17.2,16.4,6.04,12.8,17.6,11.6,6.82,zone of inhibition at 10 µg/mL (Staphylococcus aureus [21]): 5.82 mm; inhibition in vivo at 20 mg/kg (Rattus norvegicus [22]): 24.5%; inhibition in vivo at 20 mg/kg (Rattus norvegicus [23]): 20.1%; zone of inhibition at 10 µg/mL (Pseudomonas aeruginosa [24]): 6.72 mm; zone of inhibition at 10 µg/mL (Candida albicans [25]): 5.64 mm
COc1ccc(Cc2nnc3sc(-c4cc(O)nc(O)c4)nn23)cc1OC,8.12,13.9,14.1,8.1,13.1,8.93,4.26,10.5,13.9,13.3,23.45,8.9,5.71,12.9,13.9,4.16,6.82,11.9,7.84,4.58,zone of inhibition at 10 µg/mL (Staphylococcus aureus [21]): 4.61 mm; inhibition in vivo at 20 mg/kg (Rattus norvegicus [22]): 20.8%; inhibition in vivo at 20 mg/kg (Rattus norvegicus [23]): 17.1%; zone of inhibition at 10 µg/mL (Pseudomonas aeruginosa [24]): 4.63 mm; zone of inhibition at 10 µg/mL (Candida albicans [25]): 3.82 mm
COc1ccc(Cl)c(-c2nnc3sc(-c4ccnc(F)c4)nn23)c1,14.1,19.2,11.35,14.7,19.5,14.1,8.1,18.5,21.7,19.7,20.34,14.9,4.12,24.6,19.2,6.68,14.5,20.5,12.6,7.78,zone of inhibition at 10 µg/mL (Staphylococcus aureus [21]): 7.29 mm; inhibition in vivo at 20 mg/kg (Rattus norvegicus [22]): 28.1%; inhibition in vivo at 20 mg/kg (Rattus norvegicus [23]): 25.9%; zone of inhibition at 10 µg/mL (Pseudomonas aeruginosa [24]): 8.68 mm; zone of inhibition at 10 µg/mL (Candida albicans [25]): 7.68 mm
